In article PMC10449033 (European journal of inorganic chemistry, 2023):
Like-named read-outs stand apart in the source and are kept apart here. Values belong to the compound of their own block, whether it stands above or below them.

Columns and labels:
[1] = target: T1, mitochondrial calcium uniporter (MCU) (Homo sapiens, UniProt Q8NE86); experiment: mCa2+ uptake inhibition in digitonin-permeabilized HEK293T cells; assay type: cell-based
T1 sequence (Q8NE86 51-351): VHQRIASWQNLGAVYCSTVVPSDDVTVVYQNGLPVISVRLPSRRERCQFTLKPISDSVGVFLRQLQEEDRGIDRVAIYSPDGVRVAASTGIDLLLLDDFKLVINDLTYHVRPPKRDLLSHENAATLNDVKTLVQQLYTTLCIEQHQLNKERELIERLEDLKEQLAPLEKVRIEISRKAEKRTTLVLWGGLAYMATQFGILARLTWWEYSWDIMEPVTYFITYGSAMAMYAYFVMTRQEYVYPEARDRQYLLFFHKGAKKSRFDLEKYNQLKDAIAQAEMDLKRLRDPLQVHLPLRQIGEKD
T1 sequence (Q9H4I9 48-107 partner limits assumed): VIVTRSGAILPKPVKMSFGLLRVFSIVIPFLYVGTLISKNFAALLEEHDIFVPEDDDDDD
Summary of the method: (§1)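 Trypsinised cells permeabilised on ice for 15 min in KCl buffer (HEPES, pH 7.2) with 80 μM digitonin and 1 μM thapsigargin. Resuspended with 1 μM Calcium Green-5N and 2 mM succinate (HeLa 5 × 10^6, HEK293T 1 × 10^7 cells mL−1). Complex equilibrated ~200 s at room temperature, then CaCl2 added (HeLa 10, HEK293T 20 μM). Read ex 488/em 528 every 5 s. Rate from exponential time constant vs untreated; Hill IC50; three biological replicates ± SD.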

[2] = target: T1, mitochondrial calcium uniporter (MCU); experiment: mCa2+ uptake inhibition in digitonin-permeabilized HeLa cells; assay type: cell-based; conditions: for mCa2+ uptake inhibition compared to untreated cells: 25 μM complex, digitonin-permeabilized HeLa cells
Summary of the method: as §1

[3] = Cytotoxicity, MTT assay, HeLa cells; assay type: cell-based; conditions: human
Summary of the method: (§2)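 Cells seeded at ~4000 per well and left overnight, then exposed to a range of complex concentrations in medium for 72 h. MTT was added at 1 mg mL−1 in FBS-free DMEM for 3 h, and formazan was dissolved in 8:1 DMSO/glycine buffer (pH 10) for absorbance. Viability was normalised to untreated cells (100%), with Hill fit for IC50. Three independent trials ± SD.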

[4] = Cytotoxicity, MTT assay, HEK293T cells; assay type: cell-based; conditions: human
Summary of the method: as §2

[5] = target: T1, mitochondrial calcium uniporter (MCU); experiment: Mitochondrial Ca2+ uptake in intact HeLa cells using Rhod 2-AM; assay type: cell-based; conditions: 50 μM, 2 h, 37 °C, histamine 100 μM
Summary of the method: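 About 1 × 10^5 HeLa cells left overnight, then exposed to complex (50 μM) in DMEM/10% FBS for 2 h at 37 °C. Loaded with 2 μM Rhod 2-AM in extracellular medium (1 mM CaCl2, 10 mM glucose, BSA, Pluronic F127) for 30 min in the dark at room temperature. Then 30 min dye-free, 15 min at 37 °C. Confocal imaging, ex 561/em 568–712 nm: ~30 s baseline, then histamine (100 μM), frames every 3 s. Per-cell CTCF expressed as F/F0.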

HeLa cells = experiment: Mitochondrial membrane potential via JC-1 assay, HeLa cells; assay type: cell-based; conditions: 50 μM, 24 h
Summary of the method: (§3)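 About 1 × 10^5 cells on glass-bottomed dishes, left overnight, then exposed to complex (50 μM) for 24 h at 37 °C. Loaded with 10 μM JC-1 for 30 min in the dark at 37 °C, washed, and imaged in PBS with green (monomer) and red (J-aggregate) filter sets. The positive control was 50 μM CCCP in PBS. Red/green CTCF came from ≥8 cells, normalised to untreated (=1). Three trials ± SD.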

HEK293T cells = experiment: Mitochondrial membrane potential via JC-1 assay, HEK293T cells; assay type: cell-based; conditions: 50 μM, 24 h
Summary of the method: as §3

[6] = target: T1, mitochondrial calcium uniporter (MCU); conditions: ref [35],[37],[39],[36]; cited from earlier work
[7] = target: T1, mitochondrial calcium uniporter (MCU); conditions: read-out: mCa2+ uptake inhibition IC50 HeLa, permeabilized HeLa cells, cited from earlier work
[8] = target: T1, mitochondrial calcium uniporter (MCU); conditions: read-out: mCa2+ uptake inhibition IC50 HEK293T; permeabilized HEK293T cells; ref [36]; cited from earlier work

Compound: O=[N+]([O-])C12CNCCNCC([N+](=O)[O-])(CNCCNC1)CNCCNC2.[Co+3] [Compound 1, [Co(diNOsar)]^3+]
IC50 [1]: 7980 ± 370 nM
IC50 [2]: 6050 ± 480 nM

Compound: NC12CNCCNCC(N)(CNCCNC1)CNCCNC2.[Co+3] [Compound 2, [Co(diAMsar)]^3+]
IC50 [1]: > 25000 nM
viability at 72 h, 1000 µM [3]: 40%
viability at 72 h, 1000 µM [4]: 40%
IC50 [2]: > 25000 nM

Compound: CC(CNCCN)(CNCCN)CNCCN.[Co+3] [Compound 3, [Co(sen)]^3+]
inhibition of histamine-induced mCa2+ uptake in intact cells [5]: statistically significant decrease in mCa^2+ uptake
IC50 [1]: 180 ± 20 nM
depolarization of the mitochondrial membrane potential (JC-1) (HeLa cells): did not lead to depolarization
depolarization of the mitochondrial membrane potential (JC-1) (HEK293T cells): did not lead to depolarization
IC50 [2]: 160 ± 20 nM
mCa2+ uptake inhibition compared to untreated cells [2]: completely abolish mCa^2+ uptake

Compound: CC12CNCCNCC([N+](=O)[O-])(CNCCNC1)CNCCNC2.[Co+3] [Compound 4, [Co(MeNOsar)]^3+]
IC50 [1]: 2730 ± 200 nM
IC50 [2]: 2910 ± 260 nM
mCa2+ uptake inhibition compared to untreated cells [2]: comparable to that of 1

Compound: CCOC(=O)C12CNCCNCC(C)(CNCCNC1)CNCCNC2=O.[Co+3] [Compound 5, [Co(CO2Et,Mesar)]^2+]
IC50 [1]: > 25000 nM
IC50 [2]: > 25000 nM

Compound: CC12CNCCNCC(C(=O)O)(CNCCNC1)C(=O)NCCNC2.[Co+3] [Compound 6, [Co(CO2H,Mesar)]^2+]
IC50 [1]: > 25000 nM
IC50 [2]: > 25000 nM

Compound: N.N.N.N.N.N.N.N.[Cl][Ru+3].[N-]=[Ru][Cl] [Ru265]
inhibition of MCU-mediated mCa2+ uptake in intact HeLa cells [6]: able to inhibit
inhibition of histamine-induced mCa2+ uptake in intact cells [5]: significantly diminish mCa^2+ uptake

Compound: N.N.N.N.N.N.N.N.[Cl][Ru+3].[NH]=[Ru][Cl] [Ru265]
IC50 ([7]; ref [36]): 3.9 ± 1 nM
IC50 [8]: 8.6 ± 2.2 nM

inhibition of histamine-induced mCa2+ uptake in intact cells [5]: cannot
Compound: NCCN.NCCN.NCCN.[Co+3] [[Co(en)3]^3+]
IC50 ([7]; ref [36]): 115 ± 13 nM
IC50 [8]: 76 ± 10 nM

Compound: Os245
inhibition of MCU-mediated mCa2+ uptake in intact HeLa cells [6]: able to inhibit
IC50 ([7]; ref [39]): 103 ± 30 nM

Compound: Os245′
IC50 ([7]; ref [39]): 2.3 ± 0.8 nM
